Source: PMC10464598 (RSC Advances, 2023)

These molecules were tested against urease (Canavalia ensiformis, UniProt P07374) (assay: Urease inhibition assay).
Type: biochemical
How it was run: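 Test compound was preincubated with urease (enzyme solution 5 U ml−1) in buffer for 10 min at 37 °C. Alkaline and phenolic reagents were then added, and absorbance was read at 625 nm. Thiourea served as the standard inhibitor. Assays were run in triplicate. % inhibition = (A control − A sample)/A control × 100. IC50 was obtained by non-linear regression of % inhibition against concentration.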

Sequence of urease (P07374 whole entry, looked up): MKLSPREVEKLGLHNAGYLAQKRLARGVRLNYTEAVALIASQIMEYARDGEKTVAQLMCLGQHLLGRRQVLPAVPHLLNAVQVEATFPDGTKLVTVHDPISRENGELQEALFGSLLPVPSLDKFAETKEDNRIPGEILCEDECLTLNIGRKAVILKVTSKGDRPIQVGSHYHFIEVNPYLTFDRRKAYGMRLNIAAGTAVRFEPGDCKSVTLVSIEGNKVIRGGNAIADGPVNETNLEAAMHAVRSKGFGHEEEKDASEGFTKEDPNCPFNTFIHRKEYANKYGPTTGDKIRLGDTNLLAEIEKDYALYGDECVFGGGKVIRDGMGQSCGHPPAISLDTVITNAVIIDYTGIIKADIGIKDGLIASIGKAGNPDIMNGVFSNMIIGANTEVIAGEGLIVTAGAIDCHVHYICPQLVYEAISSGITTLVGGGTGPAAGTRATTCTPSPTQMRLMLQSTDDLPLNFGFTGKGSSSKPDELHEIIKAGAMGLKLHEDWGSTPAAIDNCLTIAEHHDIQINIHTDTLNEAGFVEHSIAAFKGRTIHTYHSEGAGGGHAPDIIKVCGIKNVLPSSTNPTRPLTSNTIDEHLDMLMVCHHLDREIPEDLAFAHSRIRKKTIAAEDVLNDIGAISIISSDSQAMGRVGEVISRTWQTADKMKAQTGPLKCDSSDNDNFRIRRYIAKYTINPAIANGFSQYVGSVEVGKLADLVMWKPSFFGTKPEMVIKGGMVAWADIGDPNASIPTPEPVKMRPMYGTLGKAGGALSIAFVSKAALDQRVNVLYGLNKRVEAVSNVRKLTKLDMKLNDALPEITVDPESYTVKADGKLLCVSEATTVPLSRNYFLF

Structure (SMILES) | IC50 [µM]
COc1ccc(-c2nnc(C(C)c3ccc(-c4ccccc4)c(F)c3)o2)c(OC)c1OC (stereo not drawn) [Compound 10, 2-(2,3,4-Trimethoxyphenyl)-5-(1-(2-fluoro-[1,1′-biphenyl]-4-yl)ethyl)-1,3,4-oxadiazole] | 20 ± 0.5
COc1cccc(OC)c1-c1nnc(C(C)c2ccc(-c3ccccc3)c(F)c2)o1 (stereo not drawn) [Compound 15, 2-(2,6-Dimethoxyphenyl)-5-(1-(2-fluoro-[1,1′-biphenyl]-4-yl)ethyl)-1,3,4-oxadiazole] | 31 ± 1.2
CC(c1ccc(-c2ccccc2)c(F)c1)c1nnc(-c2ccc(O)c(Br)c2)o1 (stereo not drawn) [Compound 28, 2-Bromo-4-(5-(1-(2-fluoro-[1,1′-biphenyl]-4-yl)ethyl)-1,3,4-oxadiazol-2-yl)phenol] | 14 ± 0.3
CCOc1cc(-c2nnc(C(C)c3ccc(-c4ccccc4)c(F)c3)o2)ccc1OC (stereo not drawn) [Compound 14, 2-(3-Ethoxy-4-methoxyphenyl)-5-(1-(2-fluoro-[1,1′-biphenyl]-4-yl)ethyl)-1,3,4-oxadiazole] | 35 ± 1.2
CC(c1ccc(-c2ccccc2)c(F)c1)c1nnc(-c2cccc([N+](=O)[O-])c2)o1 (stereo not drawn) [Compound 8, 2-(1-(2-Fluoro-[1,1′-biphenyl]-4-yl)ethyl)-5-(3-nitrophenyl)-1,3,4-oxadiazole] | 41 ± 1.2
CC(c1ccc(-c2ccccc2)c(F)c1)c1nnc(-c2cccc(C(F)(F)F)c2)o1 (stereo not drawn) [Compound 26, 2-(1-(2-Fluoro-[1,1′-biphenyl]-4-yl)ethyl)-5-(3-(trifluoromethyl)phenyl)-1,3,4-oxadiazole] | 12 ± 0.1
COc1cc(-c2nnc(C(C)c3ccc(-c4ccccc4)c(F)c3)o2)ccc1Oc1ccccc1 (stereo not drawn) [Compound 19, 2-(1-(2-Fluoro-[1,1′-biphenyl]-4-yl)ethyl)-5-(3-methoxy-4-phenoxyphenyl)-1,3,4-oxadiazole] | 16 ± 0.3
CC(c1ccc(-c2ccccc2)c(F)c1)c1nnc(-c2ccc(-c3ccccc3)c(F)c2)o1 (stereo not drawn) [Compound 29, 2-(2-Fluoro-[1,1′-biphenyl]-4-yl)-5-(1-(2-fluoro-[1,1′-biphenyl]-4-yl)ethyl)-1,3,4-oxadiazole] | 41 ± 1.4
Cc1ccc(-c2nnc(C(C)c3ccc(-c4ccccc4)c(F)c3)o2)s1 (stereo not drawn) [Compound 30, 2-(1-(2-Fluoro-[1,1′-biphenyl]-4-yl)ethyl)-5-(5-methylthiophen-2-yl)-1,3,4-oxadiazole] | 12 ± 0.1
CC(c1ccc(-c2ccccc2)c(F)c1)c1nnc(-c2ccccc2[N+](=O)[O-])o1 (stereo not drawn) [Compound 32, 2-(1-(2-Fluoro-[1,1′-biphenyl]-4-yl)ethyl)-5-(2-nitrophenyl)-1,3,4-oxadiazole] | 15 ± 0.3
CC(c1ccc(-c2ccccc2)c(F)c1)c1nnc(-c2ccc([N+](=O)[O-])cc2)o1 (stereo not drawn) [Compound 16, 2-(1-(2-Fluoro-[1,1′-biphenyl]-4-yl)ethyl)-5-(4-nitrophenyl)-1,3,4-oxadiazole] | 13 ± 0.2
CC(c1ccc(-c2ccccc2)c(F)c1)c1nnc(-c2cc([N+](=O)[O-])ccc2Cl)o1 (stereo not drawn) [Compound 11, 2-(2-Chloro-5-nitrophenyl)-5-(1-(2-fluoro-[1,1′-biphenyl]-4-yl)ethyl)-1,3,4-oxadiazole] | 41 ± 1.2
CSc1ccc(-c2nnc(C(C)c3ccc(-c4ccccc4)c(F)c3)o2)cc1 (stereo not drawn) [Compound 27, 2-(1-(2-Fluoro-[1,1′-biphenyl]-4-yl)ethyl)-5-(4-(methylthio)phenyl)-1,3,4-oxadiazole] | 34 ± 2.4
CC(c1ccc(-c2ccccc2)c(F)c1)c1nnc(-c2ccc(Br)cc2)o1 (stereo not drawn) [Compound 21, 2-(4-Bromophenyl)-5-(1-(2-fluoro-[1,1′-biphenyl]-4-yl)ethyl)-1,3,4-oxadiazole] | 13 ± 0.2
COc1cc(-c2nnc(C(C)c3ccc(-c4ccccc4)c(F)c3)o2)cc(OC)c1Br (stereo not drawn) [Compound 23, 2-(4-Bromo-3,5-dimethoxyphenyl)-5-(1-(2-fluoro-[1,1′-biphenyl]-4-yl)ethyl)-1,3,4-oxadiazole] | 37 ± 1.4
CC(c1ccc(-c2ccccc2)c(F)c1)c1nnc(-c2cccc3ccccc23)o1 (stereo not drawn) [Compound 5, 2-(1-(2-Fluoro-[1,1′-biphenyl]-4-yl)ethyl)-5-(naphthalen-1-yl)-1,3,4-oxadiazole] | 39 ± 1.2

Other lines, results leading:

IC50 [µM] | Structure (SMILES)
35 ± 1.5 | COc1ccc(OC)c(-c2nnc(C(C)c3ccc(-c4ccccc4)c(F)c3)o2)c1 (stereo not drawn) [Compound 25, 2-(2,5-Dimethoxyphenyl)-5-(1-(2-fluoro-[1,1′-biphenyl]-4-yl)ethyl)-1,3,4-oxadiazole]
74 ± 1.3 | CCOc1ccc(-c2nnc(C(C)c3ccc(-c4ccccc4)c(F)c3)o2)c(OC)c1 (stereo not drawn) [Compound 12, 2-(4-Ethoxy-2-methoxyphenyl)-5-(1-(2-fluoro-[1,1′-biphenyl]-4-yl)ethyl)-1,3,4-oxadiazole]
36 ± 1.2 | COc1ccc(-c2nnc(C(C)c3ccc(-c4ccccc4)c(F)c3)o2)c(Cl)c1OC (stereo not drawn) [Compound 17, 2-(2-Chloro-3,4-dimethoxyphenyl)-5-(1-(2-fluoro-[1,1′-biphenyl]-4-yl)ethyl)-1,3,4-oxadiazole]
16 ± 0.1 | CC(c1ccc(-c2ccccc2)c(F)c1)c1nnc(-c2ccccc2N)o1 (stereo not drawn) [Compound 7, 2-(5-(1-(2-Fluoro-[1,1′-biphenyl]-4-yl)ethyl)-1,3,4-oxadiazol-2-yl) aniline]
12 ± 0.9 | COc1ccccc1-c1nnc(C(C)c2ccc(-c3ccccc3)c(F)c2)o1 (stereo not drawn) [Compound 20, 2-(1-(2-Fluoro-[1,1′-biphenyl]-4-yl)ethyl)-5-(2-methoxyphenyl)-1,3,4-oxadiazole]
15 ± 0.3 | CC(c1ccc(-c2ccccc2)c(F)c1)c1nnc(-c2cccc(O)c2O)o1 (stereo not drawn) [Compound 31, 3-(5-(1-(2-Fluoro-[1,1′-biphenyl]-4-yl)ethyl)-1,3,4-oxadiazol-2-yl)benzene-1,2-diol]
31 ± 1.4 | COc1ccc(-c2nnc(C(C)c3ccc(-c4ccccc4)c(F)c3)o2)c(F)c1 (stereo not drawn) [Compound 22, 2-(2-Fluoro-4-methoxyphenyl)-5-(1-(2-fluoro-[1,1′-biphenyl]-4-yl)ethyl)-1,3,4-oxadiazole]
72 ± 1.2 | COc1ccc(Br)cc1-c1nnc(C(C)c2ccc(-c3ccccc3)c(F)c2)o1 (stereo not drawn) [Compound 9, 2-(5-Bromo-2-methoxyphenyl)-5-(1-(2-fluoro-[1,1′-biphenyl]-4-yl)ethyl)-1,3,4-oxadiazole]
16 ± 0.9 | COc1cc(-c2nnc(C(C)c3ccc(-c4ccccc4)c(F)c3)o2)ccc1F (stereo not drawn) [Compound 13, 2-(4-Fluoro-3-methoxyphenyl)-5-(1-(2-fluoro-[1,1′-biphenyl]-4-yl)ethyl)-1,3,4-oxadiazole]
13 ± 0.1 | CC(c1ccc(-c2ccccc2)c(F)c1)c1nnc(-c2ccc(Br)cc2F)o1 (stereo not drawn) [Compound 24, 2-(4-Bromo-2-fluorophenyl)-5-(1-(2-fluoro-[1,1′-biphenyl]-4-yl)ethyl)-1,3,4-oxadiazole]
20 ± 0.5 | CC(c1ccc(-c2ccccc2)c(F)c1)c1nnc(-c2ccc(O)c(O)c2O)o1 (stereo not drawn) [Compound 6, 4-(5-(1-(2-Fluoro-[1,1′-biphenyl]-4-yl)ethyl)-1,3,4-oxadiazol-2-yl) benzene-1,2,3-triol]
